Assay results reported in ChEMBL document CHEMBL1146561, “New sesterterpene sulfates from the sponge Darwinella australensis” (J Nat Prod, 2003).

Legend:
[1] = tested on: Streptococcus sp.; assay: Antimicrobial activity against Streptococcus sp. at 25 ug by paper-disk method; assay type: functional; conditions: read-out: IZ
In short: (§1)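 Paper-disk diffusion assay with 25 μg of sample applied. Activity was read as the diameter of the inhibition zone in mm.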

[2] = tested on: Bacillus subtilis; assay: Antimicrobial activity against Bacillus subtilis at 25 ug by paper-disk method; assay type: functional; conditions: read-out: IZ; in short: as §1
[3] = tested on: Candida albicans; assay: Antimicrobial activity against Candida albicans at 25 ug by paper-disk method; assay type: functional; conditions: read-out: IZ; in short: as §1
[4] = tested on: Escherichia coli; assay: Antimicrobial activity against Escherichia coli at 25 ug by paper-disk method; assay type: functional; conditions: read-out: IZ; in short: as §1
[5] = tested on: Staphylococcus aureus; assay: Antimicrobial activity against Staphylococcus aureus at 25 ug by paper-disk method; assay type: functional; conditions: read-out: IZ; in short: as §1
[6] = tested on: K562; assay: Cytotoxicity against human K562 cells by MTT assay; assay type: functional; conditions: read-out: LC50 (the source's name)
In short: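 Human leukemia K562 line; viability by MTT method; activity expressed as LC50 in μg/mL.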

[7] = Inhibition of cell division in sea urchin fertilized egg; assay type: functional, Strongylocentrotus intermedius
In short: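 Fertilized eggs of the sea urchin Strongylocentrotus intermedius were scored for inhibition of cell division. IC50 is expressed in μg/mL.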

Compound	zone of inhibition at 25 µg/disc [1] [mm]	zone of inhibition at 25 µg/disc [2] [mm]	zone of inhibition at 25 µg/disc [3] [mm]	zone of inhibition at 25 µg/disc [4] [mm]	zone of inhibition at 25 µg/disc [5] [mm]	CC50 [6] [µg/mL]	IC50 [7] [µg/mL]
C[C@H]1CC[C@H]2C(=CC(=O)CC2(C)C)[C@@]1(C)CCC(CCCc1ccoc1)COS(=O)(=O)[O-].[Na+] (stereo not given in full) [HALISULPHATE 8]	< 3	< 3	< 3	< 3	< 3	> 100	–
C[C@H]1CC[C@H]2C(=CCCC2(C)C)[C@@]1(C)CCC(CCCC1=CC(=O)OC1)COS(=O)(=O)[O-].[Na+] (stereo not given in full) [HALISULPHATE 9]	< 3	< 3	< 3	< 3	< 3	> 100	50
COC1C=C(CCCC(CC[C@]2(C)C3=CCCC(C)(C)[C@H]3CC[C@@H]2C)COS(=O)(=O)[O-])C(=O)O1.[Na+] (stereo not given in full) [HALISULPHATE 10]	< 3	< 3	< 3	< 3	< 3	> 100	35
